Screening data: PubChem, several laboratories
Calb FLC: C. albicans growth inhibition with fluconazole, primary screen, CaCi-2 strain, Alamar Blue fluorescence | 0.57% of 300,000 active | AID 1979, 2009 | C. albicans CaCi-2 (fluconazole-resistant clinical isolate) + fluconazole, 48 h | growth inhibition, % (concentration not given with the values);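 active = growth inhibition above about 58% in most replicates, limit read from the data, passing the limit was not always enough; inconclusive = exactly half the replicates above a set limit; inactive = most replicates below a set limit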;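 also: all wells also contain fluconazole at 8 µg/ml as a sub-toxic cotreatment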
NALP3 yeast inh: NALP3 inflammasome inhibitors in reconstituted yeast, primary screen, luminescence, uHTS; Yeast reconstituted NLRP3/ASC/caspase-1, beta-gal luminescence, 24 h; inhibition, % at 10 µM; 0.39% of 330,000 active; AID 2825, 2010;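 active = inhibition of 50% or more; inactive = inhibition below 50%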
UCH37 inh: inhibitors of human UCH37 deubiquitinase, primary screen, biochemical, Ub-AMC cleavage, fluorescence; 0.33% of 330,000 active; inhibition, % (no concentration beside the values); purified proteasome/UCH37;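 active = mean inhibition over replicate wells above about 20%, limit read from the data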
Target sequence (Q9Y5K5 whole entry, looked up): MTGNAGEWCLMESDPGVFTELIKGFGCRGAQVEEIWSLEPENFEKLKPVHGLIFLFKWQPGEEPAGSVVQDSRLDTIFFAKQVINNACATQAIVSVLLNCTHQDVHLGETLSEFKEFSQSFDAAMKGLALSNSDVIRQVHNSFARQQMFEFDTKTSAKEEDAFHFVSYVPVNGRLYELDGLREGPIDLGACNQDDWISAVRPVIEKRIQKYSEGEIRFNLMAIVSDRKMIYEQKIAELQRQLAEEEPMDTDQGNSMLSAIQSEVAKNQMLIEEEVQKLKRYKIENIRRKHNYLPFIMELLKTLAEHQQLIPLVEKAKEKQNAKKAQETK
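Material: human UCH37 enzyme supplied as purified proteasome complex. Measure: % inhibition of Ub-AMC cleavage fluorescence. Medium: pH 7.4 Tris-HCl (50 mM) with ovalbumin, ATP-MgCl2, DTT. Times: 30 min preincubation with enzyme, 25 min cleavage at room temperature. Detection: AMC fluorescence intensity at 355/460 nm.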
ATG4B inhibitor: ATG4B protease inhibitors, primary screen, biochemical, fluorescence, uHTS; 0.51% of 340,000 active; Cysteine protease ATG4B (Homo sapiens), Q9Y4P1; ATG4B cleavage of LC3-PLA2, NBD-HPC fluorescence, 1 h; inhibition, % at 8.33 µM; in the data active = inhibition above about 40%
ALR H2O2 inh: inhibitors of human ALR sulfhydryl oxidase, primary screen, biochemical, H2O2 detection, HRP-luminol luminescence, single point; purified ALR, DTT oxidation; inhibition, % (concentration not given with the values); 3.8% of 290,000 active; AID 485317, 2010;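 active = mean replicate inhibition above about 79%, with every replicate also reaching it, limit read from the data; inconclusive = only one of the two criteria met; inactive = mean below limit and not every replicate reaching it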
Target sequence (P55789 whole entry, looked up): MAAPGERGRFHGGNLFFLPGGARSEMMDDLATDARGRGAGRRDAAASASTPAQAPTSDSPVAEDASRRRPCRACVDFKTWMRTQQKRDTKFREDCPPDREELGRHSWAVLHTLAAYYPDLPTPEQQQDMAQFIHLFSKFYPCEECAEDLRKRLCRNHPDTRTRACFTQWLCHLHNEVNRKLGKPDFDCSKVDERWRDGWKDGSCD
NALP1 yeast inh: NALP1 inflammasome inhibitors in reconstituted yeast, colorimetric, S. cerevisiae, triplicate retest; S. cerevisiae NALP1/ASC/caspase-1 growth, X-gal OD620, 72 h; inhibition, % at 10 µM; 0.61% of 280,000 active; in the data active = inhibition mostly above about 24%, no sharp cut-off; inactive = mostly below about 32%
Numbers stand for hits; i = inactive; ? = inconclusive; nt = no result shown. This is a sample that favours compounds with a hit; in the whole collection about 4.8% have one here.

SMILES | Calb FLC | NALP3 yeast inh | UCH37 inh | ATG4B inhibitor | ALR H2O2 inh | NALP1 yeast inh
Cc1ccc(NC(=S)NCC2CCCO2)cc1 (centres undefined) | i | i | i | i | i | 33
Cc1ccc(NC(=O)N2CCCC2)cc1Cl | i | i | i | i | i | 38
CCN(CC)c1ccc(NC(=O)CN2C(=O)CSc3ncccc32)c(C)c1 | i | i | i | i | 97 | i
CCCCNC(=O)CS(=O)Cc1nc(-c2cccs2)oc1C (centres undefined) | i | i | i | i | 98 | i
COC(=O)Nc1ccc(SCC(=O)c2ccccc2)cc1 | i | i | i | i | 99.1 | i
Cc1ccc(O)c(Sc2cc(C)ccc2O)c1 | i | i | i | i | 98.7 | i
COc1c(C=NNC(=O)[C@H]2C[C@@H]2c2ccccc2)c(CCN(C)C(C)=O)cc2c1OCO2 | nt | nt | i | nt | nt | nt
COc1ccc(/C=N/N2CCOCC2)cc1O | i | i | nt | i | 98 | i
Cc1cc(-c2nnc(SCC(=O)Nc3ccccn3)o2)no1 | i | i | i | i | i | i
C=CCc1cccc(CNc2ccc(S(=O)(=O)Nc3nccnc3OC)cc2)c1O | i | i | i | i | i | i
COc1ccc(N2C(=O)C(CC(=O)O)SC2=NN=Cc2cccs2)cc1 (centres undefined) | nt | nt | i | nt | nt | nt
COc1cc(C=NNc2ccccc2)ccc1OC(=O)c1cccs1 | nt | nt | i | nt | nt | nt
CCc1cc(-c2n[nH]c(=S)n2Cc2ccccc2)cs1 | i | i | i | i | 92 | i
Cc1onc(-c2c(Cl)cccc2Cl)c1CON=C(C#N)c1c(Cl)cccc1Cl | nt | nt | i | nt | nt | nt
O=C(NN=Cc1ccc(OC2CSC2)cc1)c1ccccc1 | nt | nt | i | nt | nt | nt
O=C(CC(=O)NC1CCCCC1)NN=Cc1ccc(Cl)cc1 | nt | nt | 27 | nt | nt | nt
O=C(NC(CSCc1ccccc1)C(=O)NN=Cc1ccc(O)cc1O)c1ccc([N+](=O)[O-])cc1 (centres undefined) | nt | nt | i | nt | nt | nt
COc1ccc(C=NNC(=O)c2ccccc2NC(=O)c2ccco2)c(OC)c1 | nt | nt | i | nt | nt | nt
Clc1ccc2nc(N3CCCCC3)[nH]c2c1 | i | i | i | i | 98.5 | i
O=S(=O)(c1cccc(-c2csc(-c3ccccc3)n2)c1)N1CCOCC1 | i | i | i | i | 98 | i
COc1cc(C(=O)ON=C2CCCc3c2ccc(OC)c3[N+](=O)[O-])cc(OC)c1OC | nt | nt | i | nt | nt | nt
Cc1cc(NC(=O)CSc2nc3c(cc2C#N)CCC3)no1 | i | i | i | i | nt | i
CN(C)c1ccc(/C=C2\SC(N3CCCCC3)=NC2=O)cc1 | i | i | i | i | 99 | i
O=C(C1CCCC1)N1CCCC(Nc2ccc(F)cc2)C1 (centres undefined) | i | i | i | i | 99 | i
CCN(CC)CCCn1c2c(c(SCC(=O)Nc3ccc4c(c3)OCCO4)nc1=O)CCC2 | i | i | i | i | 98 | nt
SMILES | Calb FLC | NALP3 yeast inh | UCH37 inh | ATG4B inhibitor | ALR H2O2 inh | NALP1 yeast inh
CCN(CC)C(=O)C1CCN(S(=O)(=O)c2cccc3nonc23)CC1 | i | i | i | i | i | 43.1
COc1ccccc1/C=C/CN1CCN(Cc2ccc(C)o2)C(CCO)C1 (centres undefined) | i | i | i | i | i | i
Nc1nonc1-n1nnc(C(=O)NN=Cc2ccccn2)c1-c1ccccc1 | nt | nt | i | nt | nt | nt
COc1ccc(C=NNC(=O)c2nn(C)cc2Cl)cc1CN1CCOCC1 | nt | nt | i | nt | nt | nt
Cc1ccc(N(C(=O)c2cccs2)C2C=CS(=O)(=O)C2)cc1 (centres undefined) | i | i | i | i | 96 | i
COc1ccc(-c2[nH]ncc2C=NNC(=O)c2cc(Br)ccc2O)c(OC)c1 | nt | nt | i | nt | nt | nt
Cc1cccc(Nc2c(-c3ccc(O)cc3)nc3ncccn23)c1 | i | i | nt | i | i | i
COc1cc(CC(=O)Nc2nccs2)cc(OC)c1OC | 105.7 | i | i | i | i | i
Cc1ccc(S(=O)(=O)Nc2cc(C)c(O)c(S(=O)(=O)c3ccc(C)cc3)c2)cc1 | i | i | i | i | i | i
c1ccc2c(Nc3nc(N4CCOCC4)c4ccccc4n3)cccc2c1 | i | i | i | i | i | 91
CCN(CC)CCn1c(SCC(=O)Nc2cccc(OC)c2)nc2c(sc3ccccc32)c1=O | i | i | i | i | nt | i
COc1cc(C=NNC(=O)C(C)Nc2n[nH]c(=O)[nH]c2=O)cc(OC)c1O (centres undefined) | nt | nt | i | nt | nt | nt
Cc1ccc(NC(=O)CN(C)Cc2cccs2)cc1Cl | i | i | i | i | i | i
Clc1cccc(Cl)c1CONC=Nc1ncnc2sccc12 | nt | nt | i | nt | nt | nt
CON=CC(=NNc1ccccc1)C(=O)c1ccccc1 | nt | nt | i | nt | nt | nt
Cc1nnc(NC(=O)CSc2nc3c(c(=O)n2C)SC(C)C3)s1 (centres undefined) | i | i | i | i | i | i
COc1cc(OC)c(C2Nc3ccccc3NC3=C2C(=O)CC(C)(C)C3)cc1OC (centres undefined) | i | i | i | i | 87.3 | i
O=[N+]([O-])c1ccc(/C([O-])=C(/C(=S)Nc2ccccc2F)[n+]2ccccc2)cc1 | i | i | i | i | i | i
Cc1nnc(NC(=O)CSc2nnc(CNC(=O)c3ccc(S(=O)(=O)N(C)C)cc3)o2)s1 | i | i | i | i | i | i
Cc1[nH]c2ccccc2c1/C=C/c1nc2ccccc2c(=O)n1-c1cccc([N+](=O)[O-])c1 | i | i | i | i | i | i
COc1ccc(CC(=O)Nc2ccc(C(C)=NNC(=O)c3ccc(Br)o3)cc2)cc1 | nt | nt | i | nt | nt | nt
CCn1cnc2cc(NCc3ccc(OC)cc3)ccc21 | i | i | i | i | i | i
Cc1nc2ccccn2c1C(=O)NNC(=S)Nc1ccccc1 | i | i | i | i | 97 | nt
CSc1nc2nc(-c3ccccc3)cc(C(F)(F)F)n2n1 | ? | i | i | i | i | 27
C=C(C)CNC(=S)NN=Cc1ccc(NC(C)=O)cc1 | nt | nt | i | nt | nt | nt
SMILES | Calb FLC | NALP3 yeast inh | UCH37 inh | ATG4B inhibitor | ALR H2O2 inh | NALP1 yeast inh
COc1cccc(N2C(=O)C3CCCN3C2c2ccc(N(C)C)cc2)c1 (centres undefined) | i | i | i | i | 95 | i
O=C(Cn1c(C(F)(F)F)nc2ccccc21)c1ccc(F)cc1 | i | i | i | i | 92 | i
Clc1ccc(/C=N\Nc2ccccc2)cc1 | i | i | nt | i | 98.6 | nt
COc1cccc2cc(CC(=O)c3ccccc3)c(=O)oc12 | i | i | i | i | i | i
COc1ccc(C(=O)C2CCCN(Cc3cnc(N4CCCC4)s3)C2)cc1OC (centres undefined) | i | i | i | i | 98 | i
COc1ccc(Cl)cc1NC(=O)CC(C)=NNC(=O)C(=O)NCc1ccccc1 | nt | nt | i | nt | nt | nt
CCc1nnc(NC(=O)Cn2ccc(C(F)(F)F)n2)s1 | 94.6 | i | i | i | i | i
COc1cccc(NC(=O)CN(C)C(=O)CSCC(=O)Nc2ccc(C)cc2)c1 | nt | i | i | i | 99 | nt
Cc1c(N=Cc2ccc[nH]2)c(=O)n(-c2ccccc2)n1C | i | i | i | i | 97.0 | i
CCOc1cc(C2/C(=C(\O)c3cc(C)ccc3C)C(=O)C(=O)N2CCN(C)C)ccc1O (centres undefined) | i | i | i | i | i | 40.3
COc1ccccc1NC(=S)NNC(=O)c1ccc(O)cc1 | i | i | i | i | 99.3 | i
O=C(NC(=S)N1CCN(c2ccccc2)CC1)c1c(F)cccc1F | i | i | i | i | 99 | i
Cc1cccc(N2CCN(C(=O)CCn3c(=O)[nH]c4ccsc4c3=O)CC2C)c1 (centres undefined) | i | i | i | i | 99 | i
